Screens: PubChem, Broad Institute
Hits are enriched below; roughly 3.4% of the tested compounds scored in any of these assays.
E-sel inducer: E-selectin induction in HUVECs, primary screen, imaging, HUVEC, immunofluorescence imaging, single point; normalized: neutral wells 0, TNF-alpha wells 100; activation, % at 7.58 µM; hit rate 0.37% among 260,000; AID 686992, 2013;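 active = mean E-selectin-positive cell signal at least 10% of the positive control, reached in at least 60% of replicates, without over 20% cell loss; inconclusive = no rule given, readout overlaps actives, possibly toxicity-flagged; inactive = the rest, including those meeting only one limit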
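Read-out basis: % PE-positive cells; Test system: HUVEC primary endothelial cells; Technique: immunofluorescence imaging; Dosing: single-point compound dose.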
S100A4 MyoIIA: inhibitors of S100A4-myosin IIA peptide binding, primary screen, biochemical, fluorescence polarization, TAMRA-MyoIIA peptide | AID 652163, 2013 | Protein S100-A4 (Homo sapiens), P26447 | hit rate 0.14% among 360,000 | inhibition, % at 10.7 µM;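 active = mean inhibition of at least 70% across replicates, with every replicate also reaching that level; inconclusive = mean inhibition reaches 70% but some replicates fall short; inactive = mean inhibition below 70%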
Target sequence (P26447 whole entry, looked up): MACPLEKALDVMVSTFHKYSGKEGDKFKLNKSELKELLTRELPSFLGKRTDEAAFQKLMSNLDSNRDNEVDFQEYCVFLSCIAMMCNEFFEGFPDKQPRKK
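Test system: S100A4 monomer protein; Medium: HEPES pH 7.2 with CaCl2, KCl, NaCl, DTT, Triton; Probe or stimulus: TAMRA-labelled myosin IIA heavy-chain peptide probe, 5 nM; Doses: one dose per compound; Times: polarization read 5 min after assay mix addition, stable 5–60 min; Benchmarks: neutral control DMSO, positive control TFP.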
ERAP1 HTS inh: human ERAP1 aminopeptidase inhibitors, primary screen, biochemical, single point, plate reader; recombinant ERAP1, Leu-AMC fluorescence, 60 min; inhibition, % at 10.7 µM; hit rate 0.15% among 340,000; AID 652197, 2013;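 active = mean replicate inhibition of at least 30%, or all replicates individually reaching that 30% level; inactive = mean below 30% and not every replicate reaching it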;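 also: 0% = neutral control wells and 100% = L-leucinethiol positive control wells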
rRNA inh HTS: reduced GFP signal of wild-type E. coli, primary screen, bacterial rRNA inhibitor project, GFP/RFP fluorescence, OD600, single point | hit rate 1.6% among 350,000 | GFP signal change (wild-type ribosome), % (test concentration not listed) | E. coli WT GFP vs humanized-ribosome RFP mutants, 24 h; stronger effect = lower value; DMSO median 0, no signal -100;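 active = significant combined selectivity score with lowered wild-type GFP, culture density cut under 30%, mutant RFP and density less affected; inactive = any of these conditions unmet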
MLL AF4-AF9 inh: inhibitors of AF4 peptide binding to AF9, primary screen, biochemical, AlphaScreen, biotin-AF4 peptide, FLAG-AF9, single point. hit rate 0.47% among 350,000. inhibition, % at 10 µM. Protein AF-9 (Homo sapiens), P42568;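 active = every replicate reaching a set inhibition limit, whatever the replicate mean, cut at about 25% in these data; inconclusive = mean inhibition reaches that limit but some replicates miss it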;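 also: 0% = plate neutral control median and 100% = total signal loss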
SIRT5 block: SIRT5 desuccinylase inhibitors, primary screen, biochemical, fluorescence imaging, single point, set 5. Purified SirT5, succinyl-peptide AMC, trypsin-coupled fluorescence. inhibition, % at 15 µM. hit rate 1.1% among 330,000; in the data active = inhibition above about 15%; inconclusive = no clear call, values can overlap the other calls
Target sequence (Q9NXA8 whole entry, looked up): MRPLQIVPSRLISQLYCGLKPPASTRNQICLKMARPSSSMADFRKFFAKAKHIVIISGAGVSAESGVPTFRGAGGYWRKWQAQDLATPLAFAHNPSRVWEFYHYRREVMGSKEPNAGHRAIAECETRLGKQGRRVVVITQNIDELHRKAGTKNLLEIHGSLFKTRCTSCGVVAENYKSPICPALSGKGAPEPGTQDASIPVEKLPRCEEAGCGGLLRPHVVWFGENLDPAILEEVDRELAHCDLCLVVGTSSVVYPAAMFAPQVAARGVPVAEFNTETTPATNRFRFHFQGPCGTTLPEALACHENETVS
Numbers without * were called inactive.

`CC(C)NC(=O)Nc1ccc2c(c1)C(=O)N([C@@H](C)CO)C[C@@H](C)[C@@H](CN(C)C(=O)Cc1ccccc1)OCCCC[C@H](C)O2` gave E-sel inducer -0.1 and rRNA inh HTS 0.1.
`O=C(ON=C1CCN(S(=O)(=O)c2ccccc2)CC1)c1ccc(F)cc1` gave E-sel inducer -0.9.
Clc1ccc(/C=C\c2nccc3c2[nH]c2ccccc23)cc1 was read as S100A4 MyoIIA 0.4, ERAP1 HTS inh 0.4, rRNA inh HTS -24.9*, MLL AF4-AF9 inh -7.7 and SIRT5 block -5.9.
`O=C(O)c1cc(NN=C2c3ccccc3-c3ccccc32)ccc1Cl` gave S100A4 MyoIIA -0.6, ERAP1 HTS inh 30.7*, rRNA inh HTS -48.5, MLL AF4-AF9 inh -1.2 and SIRT5 block -14.4.
For C[C@@H]1CCCCO[C@H](CN(C)S(=O)(=O)c2cccs2)[C@@H](C)CN([C@H](C)CO)C(=O)c2cc(NC(=O)Nc3ccc(C(F)(F)F)cc3)ccc2O1 the results were E-sel inducer 0.1, S100A4 MyoIIA 0.7, ERAP1 HTS inh -2.2, rRNA inh HTS 4.5, MLL AF4-AF9 inh -0.6 and SIRT5 block 9.8.
CC1(C)NC(=O)N(CCOCCOc2ccccc2-c2ccccc2)C1=O was read as S100A4 MyoIIA 5.7, ERAP1 HTS inh -1.5, rRNA inh HTS -20.8, MLL AF4-AF9 inh -0.9 and SIRT5 block 25.5*.
Screening COc1c(-c2ccc(O)cc2)oc2cc(O)cc(O)c2c1=O returned S100A4 MyoIIA -3.2, ERAP1 HTS inh 3.2, rRNA inh HTS -20.2*, MLL AF4-AF9 inh -0.4 and SIRT5 block 1.0.
`COc1ccc(Nc2nc(OC)nc(N3CCOCC3)n2)cc1` gave E-sel inducer 3.7, S100A4 MyoIIA -0.2, rRNA inh HTS 6.0, MLL AF4-AF9 inh 12.9 and SIRT5 block -3.0.
C[C@@H]1CN([C@@H](C)CO)C(=O)c2cc(NC(=O)C3CCCCC3)ccc2O[C@@H](C)CCCCO[C@@H]1CN(C)C(=O)Nc1ccc2c(c1)OCO2 was read as E-sel inducer 0.0, S100A4 MyoIIA 2.5, ERAP1 HTS inh -3.0, rRNA inh HTS -1.2, MLL AF4-AF9 inh -1.2 and SIRT5 block 1.5.
`C[C@@H]1CCCCO[C@@H](CN(C)Cc2ccc(C(F)(F)F)cc2)[C@H](C)CN([C@@H](C)CO)C(=O)c2cc(NS(=O)(=O)c3ccccc3)ccc2O1` gave E-sel inducer -0.2, S100A4 MyoIIA 13.1, ERAP1 HTS inh -2.9, rRNA inh HTS 2.0, MLL AF4-AF9 inh 5.2 and SIRT5 block 20.9*.
COc1cccc(C(=O)Nc2ccc3c(c2)C(=O)N(C)C[C@@H](OC)[C@H](C)CN(C)[C@@H](C)CO3)c1 was read as E-sel inducer 0.0, S100A4 MyoIIA 5.9, ERAP1 HTS inh -2.9, rRNA inh HTS 1.2, MLL AF4-AF9 inh -2.9 and SIRT5 block -0.7.
`COc1ccccc1S(=O)(=O)N(C)C[C@H]1Oc2cc(C#CCC3CCCC3)ccc2S(=O)(=O)N([C@@H](C)CO)C[C@@H]1C` gave E-sel inducer 1.2, S100A4 MyoIIA -1.5, ERAP1 HTS inh -0.7, rRNA inh HTS 4.2, MLL AF4-AF9 inh 1.5 and SIRT5 block 18.9*.
Screening Cc1ccc(NCc2nnc(SCC(=O)c3ccc4c(c3)OCCO4)o2)c(C)c1 returned S100A4 MyoIIA -4.9, ERAP1 HTS inh 1.3, rRNA inh HTS -35.9*, MLL AF4-AF9 inh -3.4 and SIRT5 block 6.7.
For O=C(Cn1nc2ccccc2n1)N/N=C/c1cc([N+](=O)[O-])ccc1O the results were E-sel inducer -0.7, S100A4 MyoIIA -3.8, ERAP1 HTS inh 3.1, rRNA inh HTS 0.7, MLL AF4-AF9 inh -4.4 and SIRT5 block 1.5.
Screening COc1ccc2c3c(n(C)c2c1)[C@@H](CO)N(CC1CCOCC1)CC31CCN(C(C)=O)CC1 returned E-sel inducer -0.5, S100A4 MyoIIA -10.5, ERAP1 HTS inh 0.4, rRNA inh HTS 9.2, MLL AF4-AF9 inh 1.3 and SIRT5 block -1.0.
Screening CC(C)C#Cc1cnc2c(c1)C(=O)N([C@@H](C)CO)C[C@H](C)[C@H](CN(C)C(=O)c1ccccc1)O2 returned S100A4 MyoIIA 5.4, ERAP1 HTS inh -0.6, MLL AF4-AF9 inh -2.9 and SIRT5 block 16.7*.
`CCOCC(=O)Nc1c(C(=O)Nc2ccc3c(c2)OCCO3)oc2ccccc12` gave E-sel inducer 0.2, S100A4 MyoIIA -1.8, ERAP1 HTS inh 0.9, rRNA inh HTS -25.0*, MLL AF4-AF9 inh 1.7 and SIRT5 block 7.0.
`COc1ccc(S(=O)(=O)N2CC(=O)Nc3ccccc32)cc1Cl` gave E-sel inducer 1.5, S100A4 MyoIIA 3.3, ERAP1 HTS inh 2.7, rRNA inh HTS -32.9*, MLL AF4-AF9 inh 0.3 and SIRT5 block 0.4.
C[C@@H]1CN([C@@H](C)CO)C(=O)Cc2cc(NC(=O)c3ccncc3)ccc2O[C@@H]1CN(C)C(=O)Nc1ccc(C(F)(F)F)cc1 was read as E-sel inducer 73.8*, S100A4 MyoIIA -0.4, ERAP1 HTS inh 1.5, rRNA inh HTS 1.5, MLL AF4-AF9 inh -8.3 and SIRT5 block 2.5.
Screening CCOC(=O)N1CCN(C2=C(NS(=O)(=O)c3ccc(Br)cc3)C(=O)c3ccccc3C2=O)CC1 returned E-sel inducer 0.6, S100A4 MyoIIA 0.0, ERAP1 HTS inh -2.8, rRNA inh HTS -8.0 and MLL AF4-AF9 inh 32.5*.
`CCn1c(SCC(=O)Nc2ccc(C(C)=O)cc2)nnc1C1CC1` gave S100A4 MyoIIA -0.7, ERAP1 HTS inh 2.5, rRNA inh HTS 2.3, MLL AF4-AF9 inh 1.0 and SIRT5 block 16.3*.
Cc1nc2[nH]c(=S)[nH]c(=O)c2nc1C was read as E-sel inducer 0.6, S100A4 MyoIIA -0.2, ERAP1 HTS inh 0.4, rRNA inh HTS 4.8, MLL AF4-AF9 inh -1.8 and SIRT5 block -2.5.
Screening COc1ccc(C2=Nc3ccccc3NC(=O)C2N(Cc2ccccc2)C(=O)C2=NNC(=O)CC2)cc1 (centres undefined) returned E-sel inducer 0.1, S100A4 MyoIIA 1.8, ERAP1 HTS inh 1.6, rRNA inh HTS -23.0*, MLL AF4-AF9 inh 3.4 and SIRT5 block 1.4.
For COc1ccccc1CNS(=O)(=O)c1cccc2nsnc12 the results were S100A4 MyoIIA -1.1, ERAP1 HTS inh 3.7, rRNA inh HTS -0.3, MLL AF4-AF9 inh 3.1 and SIRT5 block 5.7.
For Cc1ccc(C2(C)NC(=O)N(CC(=O)NNC(=O)c3ccccc3)C2=O)cc1 (centres undefined) the results were E-sel inducer -0.2, S100A4 MyoIIA 5.2, ERAP1 HTS inh -1.5, rRNA inh HTS 6.5, MLL AF4-AF9 inh -0.4 and SIRT5 block 4.7.
For C[C@@H]1CN([C@H](C)CO)S(=O)(=O)c2ccc(-c3ccncc3)cc2O[C@@H]1CN(C)C(=O)c1cccc(F)c1 the results were E-sel inducer 0.8, S100A4 MyoIIA 1.2, ERAP1 HTS inh -2.9, rRNA inh HTS -9.3, MLL AF4-AF9 inh 2.8 and SIRT5 block 0.1.
`COc1ccc(-n2c(=O)c3c4c(sc3n3c(=S)[nH]nc23)CCC4)cc1` gave E-sel inducer -1.0, S100A4 MyoIIA 7.8, ERAP1 HTS inh -0.6, rRNA inh HTS -24.8* and SIRT5 block -0.7.
